Experimental data as given in ChEMBL document CHEMBL1141431, “Brandisianins A-F, isoflavonoids isolated from Millettia brandisiana in a screening program for death-receptor expression enhancement activity” (J Nat Prod, 2007).
Calls of active or inactive are those of the source. The calls are words filed in the database; no cut-off is given here.

What was measured:
[1] = test system: DLD-1; test: Activation of death-receptor 5 expression in human DLD-1/ SacI cells at 35.0 uM by luciferase assay relative to control; assay type: functional
Procedure, shortened: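 DLD-1 human colon cancer cells stably carrying pDR5/SacI (human DR5 promoter–luciferase) plated at 2 × 10^5 cells/well in RPMI with 10% FBS, 24 h at 37 °C, 5% CO2, then exposed 24 h to compound (tested at 17.5 and 35.0 µM). Lysed, luciferase substrate added, luminescence read; activity as relative light intensity versus EtOH-treated control cells; luteolin 17.5 µM positive control; n = 3.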

[2] = test system: HeLa; test: Cytotoxicity against human HeLa cells; assay type: functional, cell-based
[3] = test system: DLD-1; test: Cytotoxicity against human DLD1 cells; assay type: functional, cell-based
[4] = test system: DLD-1; test: Activation of death-receptor 5 expression in human DLD-1/ SacI cells at 17.5 uM by luciferase assay relative to control; assay type: functional, cell-based
Procedure, shortened: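 DLD-1/SacI (human colon cancer line stably carrying human DR5 promoter–luciferase construct) seeded in RPMI with 10% FBS, 24 h at 37 °C, 5% CO2. Treated with samples (17.5 and 35.0 µM) 24 h. Lysed, luciferase substrate added, luminescence read. Activity expressed as light intensity relative to EtOH-treated control cells. Luteolin 17.5 µM as positive control. Means, n = 3 ± SD.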

SMILES | Fold change [1] | IC50 [2] [µM] | IC50 [3] [µM] | Activity [4]
COc1cc(-c2coc3c4c(cc(O)c3c2=O)OC(C)(C)C=C4)c(OC)cc1O | 2.4 | > 25 | > 25 | 
Oc1cc(O)c2c(c1)O[C@H](c1ccc(O)c(O)c1)[C@H](O)C2 [(-)-EPICATECHIN] |  | > 25 | > 25 | 
COc1cc(-c2coc3cc(O)cc(O)c3c2=O)c(OC)cc1OCC=C(C)C [BRANDISIANIN A] |  | > 25 | > 25 | 
C=C(C)[C@H]1Cc2c(cc(O)c3c(=O)c(-c4cc(OC)c(O)cc4OC)coc23)O1 [BRANDISIANIN B] |  | 9.7 | > 25 | 
COc1cc(-c2coc3c(CC=C(C)C)c(O)cc(O)c3c2=O)c(OC)cc1O [BRANDISIANIN C] |  | 19.1 | > 25 | 
COc1cc(-c2coc3c4c(cc(O)c3c2=O)O[C@@](C)(CO)C=C4)c(OC)cc1O [BRANDISIANIN D] | 3 | > 25 | > 25 | Active
COc1cc(-c2coc3c(C/C=C(\C)CO)c(O)cc(O)c3c2=O)c(OC)cc1O [BRANDISIANIN E] |  | 21.7 | > 25 | 
COc1cc2c(cc1O)[C@@H]1Oc3c(cc(OC)c(OC)c3O)[C@@H]1CO2 [BRANDISIANIN F] |  | > 25 | > 25 | 
O=C1C[C@@H](c2ccc(O)cc2)Oc2cc(O)cc(O)c21 [NARINGENIN] |  | > 25 | > 25 | 
COc1cc(-c2coc3cc(O)cc(O)c3c2=O)c(OC)cc1O [OLIBERGIN A] |  | > 25 | > 25 | 
COc1cc(-c2coc3cc(O)c(CC=C(C)C)c(O)c3c2=O)c(OC)cc1O [VIRIDIFLORIN] |  | > 25 | > 25 | 
